Source: PubChem
Mot1-301 SUMO: inhibitors of SUMOylation pathway: yeast Mot1-301 growth rescue; S. cerevisiae Mot1-301 growth rescue, ATP luminescence, 38.5C; percent above DMSO median, 100 means doubled; growth rescue, % at 18.8 µM; 320,000 compounds, 1% hits;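 active = every valid replicate shows activation above 250% relative to neutral control wells; inactive = the rest, any valid replicate at or below 250%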;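 also: OY570 slx delta 5 strain wells were the positive control but not used for scaling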
Cneo AK release: causes C. neoformans cell lysis; adenylate kinase release luminescence, 4 h; normalised: neutral wells 0, clomiphene wells 100; lysis activity, % at 15 µM; 360,000 compounds, 0.2% hits; AID 651654;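 active = mean lysis activity across replicates of at least 80%, whatever share of replicates individually reach that level; inactive = mean lysis activity below 80%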
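Test system: log-phase Cryptococcus neoformans yeast cells; Quantity: yeast cell density of 5 × 10^6 cells/mL; Buffer or medium: YPD; Doses: single compound concentration per well; Timing: 4 h at 37 °C static, read 1 h later; Measured by: AK luminescence; Read-out basis: lysis from increased AK signal; Control set: Clomiphene as positive control.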
Statin myotox sup: protects C2C12 myotubes from simvastatin toxicity; ATP luminescence, 48 h; scaled: DMSO 0, geranylgeraniol control 100; rescue of ATP level, % at 7.49 µM; 330,000 compounds, 0.78% hits; AID 602340;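 active = mean ATP rescue above about 67%, or every replicate alone reaching that limit, limit read from the data, passing the limit was not always enough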;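 also: myotubes were challenged with 10 µM simvastatin during compound exposure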
* = called active by the depositor; nt = no result given; ! = repeats disagree. Shown are actives, neighbours in structure and some others; about 1.5% of the full set was active somewhere.

SMILES	Mot1-301 SUMO	Cneo AK release	Statin myotox sup
Cn1cccc1/C=C(\C#N)C(N)=S	-8	2	10
CC(=O)N1[C@@H](CO)[C@@H]2c3ccccc3N(S(=O)(=O)c3cccc(C)c3)C[C@@H]21	nt	-3	-6
CCCN1CN=C(Nc2nc3ccccc3o2)NC1	-7	0	nt
Oc1ccc(Cl)cc1C1=NNC(c2cccs2)C1 (configuration not stated)	2	-9	149*
Cn1c(=O)c(=O)n(C)c2cc(N3CCOCC3)c(NS(=O)(=O)c3ccc(F)c(Cl)c3)cc21	-13	nt	nt
O=C(O)CCC(=O)Nc1cccc(-c2nnc(-c3ccccc3)o2)c1	112	3	12
COc1cnc(SCc2c(Cl)cccc2Cl)nc1Cl	-17	-2	88*
C[C@H](CO)N1C[C@H](C)[C@H](CN(C)C(=O)c2ccncc2)OCCCC[C@H](C)Oc2ccc(NC(=O)C3CCCCC3)cc2C1=O	nt	nt	19
O=C(CCNC(=O)N1CC(=O)Nc2ccccc21)Nc1ccc(Cl)cc1	-5	-1	3
C=CCOc1ccc(/C(CC)=N/O)cc1OC	-3	-2	117*
N=c1sccn1CC(=O)Nc1ccc(S(N)(=O)=O)cc1	-10	-2	56
CCOc1ccc2nc(N3CCC(C(=O)NC4CCCCC4)CC3)sc2c1	344*	6	13
CO[C@@H]1CC[C@@H]2CCOc3ccc(C#N)cc3C(=O)N(C)C[C@@H](C)C(=O)N(C)C[C@H]1O2	nt	3	11
Cc1noc(C)c1S(=O)(=O)Nc1ccc2c(c1)C(=O)N([C@H](C)CO)C[C@@H](C)[C@@H](CN(C)C(=O)c1ccccc1)OCCCC[C@H](C)O2	nt	-9	nt
C#Cc1ccc([C@H]2C=C(C(=O)NC3CC3)O[C@@H](OCc3ccc(CO)cc3)C2)cc1	nt	-3	nt
CCSc1sccc1C1C(C#N)=C(N)N(c2cccnc2)C2=C1C(=O)CC(C)(C)C2 (configuration not stated)	49	1	77*
C/C=C/[C@@H](CC(=O)N1Cc2ccccc2C[C@H]1CO)[Si](C)(C)c1ccc(OC)cc1	nt	4	nt
CCC/C(=C1/c2ccccc2C(=O)N1c1ccccc1)c1ccc2c(c1)OCCO2	6	-2	115*
O=C(C[C@H]1CC[C@@H](NC(=O)Nc2ccc3c(c2)OCO3)[C@@H](CO)O1)NCc1ccc(Cl)cc1	nt	0	-4
O=C(Nc1ccccc1)N1CCCCN2[C@H](CO)[C@@H](c3ccc(C#CC4CC4)cc3)[C@@H]2C1	nt	100*	nt
COc1ccc(Cn2c(CCC(=O)N3CCN(c4ccccn4)CC3)nc3ncccc3c2=O)cc1	nt	-2	88*
COCC(=O)Nc1ccc2c(c1)C(=O)N(C)C[C@H](OC)[C@H](C)CN(Cc1ccccc1)[C@H](C)CO2	nt	0	4
Cc1cc(C)nc(SCC(=O)Nc2ccc(Br)cn2)n1	3	0	-12
C[C@@H]1CN([C@@H](C)CO)C(=O)c2cc(NC(=O)C3CC3)ccc2O[C@@H]1CN(C)CC1CC1	nt	-2	-1
CC=Cc1ccc2n(c1=O)C[C@H]1[C@H](CO)[C@@H](C(=O)NCC3CC3)[C@@H]2N1C(=O)c1ccccc1 (mixture of isomers)	nt	37	-26
SMILES	Mot1-301 SUMO	Cneo AK release	Statin myotox sup
Cc1ccc(-n2nc3c(=O)n(CCCC(=O)NCc4ccc(F)cc4)nc(C)c3c2C)cc1	3	-2	-3
O=C(NCc1ccccn1)C(=O)NCc1ccccn1	295*	nt	nt
C#Cc1ccc(CN2CCCC(C(=O)Nc3ccccc3Oc3cccnc3)C2)cc1 (configuration not stated)	11	-2	91*
O=C(N[C@@H]1CC[C@@H](CCNC(=O)C2CCC2)O[C@H]1CO)c1ccccn1	nt	-2	0
CCCc1cc(=O)oc2c3c(cc(OCC(=O)N[C@@H](C)C(=O)O)c12)OC(C)(C)CC3	0	8	2
O=C(Cn1ncc2c3ccccc3n(Cc3cccc(Cl)c3)c2c1=O)NCC1CCCO1 (configuration not stated)	-20	-3	100*
CC(C)(C)OC(=O)N1CCNc2ccccc2C1	4	-1	96*
Nc1ccc(C(=O)Nc2ccc3cc(S(=O)(=O)O)ccc3c2)cc1	nt	-1	93*
Nc1nc(CSc2nc3ccccc3s2)nc(N2CCCCC2)n1	nt	0	8
Cc1ccc(NC(=O)COC(=O)c2ccc3c(c2)OCCO3)cc1S(=O)(=O)N1CCOCC1	6	nt	nt
COc1ccc(OC)c(S(=O)(=O)N2CCC(C(=O)NCc3cccnc3)CC2)c1	-19	-2	-9
Cc1noc(C)c1NC(=O)N(C)C[C@@H]1Oc2ncc(C#CC3CCCC3)cc2C(=O)N([C@@H](C)CO)C[C@H]1C	nt	11	18
COc1ccc(NC(=O)N(C)C[C@H]2Oc3c(NC(=O)c4ccc(-c5nccs5)cc4)cccc3C(=O)N([C@H](C)CO)C[C@@H]2C)cc1	nt	-2	nt
C[C@@H]1CCCCO[C@H](CN(C)C(=O)Nc2ccc(F)cc2)[C@@H](C)CN([C@@H](C)CO)C(=O)c2cc(N(C)C)ccc2O1	nt	nt	40
COc1cccc2sc(N3CCN(C(=O)c4ccc([N+](=O)[O-])o4)CC3)nc12	-7	0	47
O=C(O)CCSSCCC(=O)O	-20	0	-2
CC1CC(=O)Nc2ccc([N+](=O)[O-])cc2N1C (configuration not stated)	3	nt	nt
CN1CCN(C(=O)C[C@H]2CC[C@@H]3[C@H](COC[C@H](O)CN3C(=O)C3CCOCC3)O2)CC1	nt	-1	-38
O=C(N/N=C/c1ccccc1[N+](=O)[O-])C(=O)N1CCCC1	355*	nt	nt
S=C(c1ccc(-c2ccc(Cl)c(Cl)c2)o1)N1CCOCC1	-12	-2	16
C[C@@H]1CN([C@@H](C)CO)C(=O)c2cc(C3=CCCCC3)cnc2O[C@@H]1CN(C)C(=O)Nc1ccccc1	nt	1	10
O=C(c1ccccc1)N1CC[C@@H]2[C@@H](CO)Nc3ccc(C#Cc4cccnc4)cc3[C@@H]21	nt	1	-33
C[C@@H]1CN([C@@H](C)CO)C(=O)Cc2cc(NC(=O)Nc3cccc4ccccc34)ccc2O[C@@H]1CN(C)Cc1ccc(C(F)(F)F)cc1	26	1	98*
O=C(Nc1ccccc1)N1C[C@@H]2[C@H](c3ccccc31)[C@@H](CO)N2Cc1ccc(F)cc1	nt	-7	0
COc1cccc(-c2ccc3c(c2)[C@@H]2[C@@H](CCN2S(=O)(=O)c2ccccc2OC)[C@H](CO)N3C)c1	nt	-1	-1
C[C@H](CO)N1C[C@H](C)[C@@H](CN(C)Cc2ccc(-c3ccccc3)cc2)Oc2ccc(NS(C)(=O)=O)cc2CC1=O	nt	-6	29
Cc1cc(C)c2c(=O)n(CC(=O)N3CCC(N4CCCCC4)CC3)sc2n1	-13	2	-9
CO[C@H]1CN(C)C(=O)c2cc(NC(=O)C3CCC3)ccc2OC[C@H](C)N(Cc2ccccn2)C[C@@H]1C	nt	1	4
O=C1N/C(=C\c2nc3ccccc3s2)c2ccccc21	354*	nt	nt
